ED50, inhibition and IC50 data for 6 compounds are collected here from ChEMBL document CHEMBL1208780, “Tetrahydropyridine derivatives with inhibitory activity on the production of proinflammatory cytokines: part 3” (Bioorg Med Chem Lett, 2010).

pIC50: −log10 of the molar value. The source made the active and inactive calls. The calls are words filed in the database; no cut-off is given here.

Test [1] deals with Mus musculus. The test is described as follows: Antiinflammatory activity in po dosed mouse assessed as inhibition of LPS-induced TNFalpha production administered 30 mins before LPS challenge measured after 1 hr by ELISA. The class given is functional. As to conditions: read-out: ID50 (the source's name). Summed up: (§1)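 Groups of five mice were used. ID50 came from a least-squares linear regression of % inhibition against log dose, with 95% confidence intervals by Fieller's theorem.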

Test [2] has as its system Blood. Briefly: Antiinflammatory activity in human whole blood assessed as inhibition of LPS-induced TNFalpha production at 1 uM after 6 hrs by immunoassay. Format: functional.
In test [3] the test system is Blood. Briefly: Antiinflammatory activity in human whole blood assessed as inhibition of LPS-induced TNFalpha production after 6 hrs by immunoassay. The class given is functional, tissue-based. Summed up: (§2)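 Values are the mean and SD of three to four determinations. IC50 came from a least-squares linear regression of % inhibition against log concentration, with 95% confidence intervals by Fieller's theorem.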

Test [4] deals with Blood. The test is described as follows: Antiinflammatory activity in human whole blood assessed as inhibition of LPS-induced IL-8 production after 6 hrs by immunoassay. The class given is functional, tissue-based. The procedure, abridged:
as §2

The subject of test [5] is Mus musculus. The test is described as follows: Antiinflammatory activity in po dosed mouse assessed as inhibition of LPS-induced IL-6 production. The class given is functional. The following applies: read-out: ID50 (the source's name). The procedure, abridged:
as §1

In test [6] the test system is Rattus norvegicus. Briefly: Analgesic activity in po dosed heat-killed mycobacterium tuberculosis-induced rat arthritis model assessed as decrease in squeaking behavior after 72 hrs […]. The class given is functional. As to conditions: read-out: ID50 (the source's name).
The target in test [7] is T1, Mitogen-activated protein kinase 12 (Homo sapiens, UniProt P53778).
T1 sequence (P53778 whole entry): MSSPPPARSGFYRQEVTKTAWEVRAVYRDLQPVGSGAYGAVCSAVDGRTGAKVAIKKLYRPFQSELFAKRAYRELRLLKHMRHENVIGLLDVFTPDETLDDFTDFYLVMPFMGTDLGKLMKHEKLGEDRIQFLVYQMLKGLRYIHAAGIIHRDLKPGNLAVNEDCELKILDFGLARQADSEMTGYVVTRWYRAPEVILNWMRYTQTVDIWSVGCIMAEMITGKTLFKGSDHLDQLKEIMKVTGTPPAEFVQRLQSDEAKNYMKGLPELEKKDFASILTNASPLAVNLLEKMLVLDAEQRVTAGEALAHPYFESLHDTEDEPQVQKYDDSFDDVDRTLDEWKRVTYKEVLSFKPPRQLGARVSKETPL
The test is described as follows: Inhibition of p38-gamma. Summed up:
(§3)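 Kinase inhibition IC50 was the mean and SD of three to four determinations. It was derived by least-squares linear regression of % inhibition against log concentration, with 95% confidence intervals by Fieller's theorem.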

The species named for test [8] is Mus musculus. Briefly: Antiarthritic activity in DBA/1 mouse assessed as inhibition of collagen-induced arthritis. Format: functional. As to conditions: read-out: ID50 (the source's name). The procedure, abridged:
as §1

The species named for test [9] is Mus musculus. Briefly: Antiarthritic activity in DBA/1 mouse assessed as inhibition of anti-collagen antibody-induced arthritis after 3 weeks. Format: functional. As to conditions: DBA/1, 504 h, read-out: ID50 (the source's name). Summed up: as §1
For test [10], the target named is T2, Mitogen-activated protein kinase 12 (Homo sapiens) (UniProt P53778).
T2 sequence (whole entry): T1 sequence (P53778 whole entry)
The test is described as follows: Inhibition of p38-gamma at 10 uM.

The target of test [11] is T3, Mitogen-activated protein kinase 13 (Homo sapiens, UniProt O15264).
T3 sequence (O15264 whole entry): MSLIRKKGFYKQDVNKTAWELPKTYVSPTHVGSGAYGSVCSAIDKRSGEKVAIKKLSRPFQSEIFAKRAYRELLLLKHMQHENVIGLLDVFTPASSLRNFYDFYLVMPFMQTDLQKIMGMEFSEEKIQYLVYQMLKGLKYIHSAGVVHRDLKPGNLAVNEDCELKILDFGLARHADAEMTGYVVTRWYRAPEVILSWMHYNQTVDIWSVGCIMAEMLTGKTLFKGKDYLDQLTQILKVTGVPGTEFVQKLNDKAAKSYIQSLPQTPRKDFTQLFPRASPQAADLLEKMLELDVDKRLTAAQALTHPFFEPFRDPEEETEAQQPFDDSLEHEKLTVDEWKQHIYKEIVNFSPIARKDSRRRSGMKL
Briefly: Inhibition of p38delta. Summed up: as §3

Test [12] has as its system Mus musculus. The test is described as follows: Antiinflammatory activity in po dosed mouse assessed as inhibition of LPS-induced IL1-beta production administered 2 hrs after LPS challenge. Format: functional. The following applies: read-out: ID50 (the source's name). The procedure, abridged: as §1
The target in test [13] is Mitogen-activated protein kinase 11 (Homo sapiens, UniProt Q15759). The test is described as follows: Inhibition of p38beta. The procedure, abridged: as §3
Sequence of Mitogen-activated protein kinase 11 (Q15759 whole entry): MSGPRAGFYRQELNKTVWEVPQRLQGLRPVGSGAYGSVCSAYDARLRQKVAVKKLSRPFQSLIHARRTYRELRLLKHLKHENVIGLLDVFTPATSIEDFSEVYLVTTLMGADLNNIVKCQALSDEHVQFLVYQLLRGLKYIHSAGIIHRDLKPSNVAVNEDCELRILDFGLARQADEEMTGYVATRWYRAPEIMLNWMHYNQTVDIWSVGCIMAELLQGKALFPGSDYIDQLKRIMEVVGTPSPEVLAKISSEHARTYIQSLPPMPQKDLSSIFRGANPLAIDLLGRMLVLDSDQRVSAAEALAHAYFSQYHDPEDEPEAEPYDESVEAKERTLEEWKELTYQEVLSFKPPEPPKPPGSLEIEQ
In test [14] the test system is Rattus norvegicus. Briefly: Antiarthritic activity in po dosed heat-killed mycobacterium tuberculosis-induced rat arthritis model assessed as decrease in paw volume administered QD for 20 days measured on day 21 by plethysmometry. Format: functional. The following applies: read-out: ID50 (the source's name).
In test [15] the test system is Blood. The test is described as follows: Antiinflammatory activity in human whole blood assessed as inhibition of LPS-induced IL1-beta production after 6 hrs by immunoassay. Format: functional, tissue-based. The procedure, abridged: as §2
Test [16] has as its system Blood. The test is described as follows: Antiinflammatory activity in human whole blood assessed as inhibition of LPS-induced IL-6 production after 6 hrs by immunoassay. The class given is functional, tissue-based. Summed up:
as §2

For test [17], the system named is Rattus norvegicus. The test is described as follows: Antiarthritic activity in po dosed heat-killed mycobacterium tuberculosis-induced rat arthritis model assessed as decrease in paw volume administered BID for 7 days measured 24 hrs post last dose by plethysmometry. Format: functional. The following applies: read-out: ID50 (the source's name). The procedure, abridged: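 Adjuvant arthritis was established by day 18, and rats with injected-foot volume ≥2.75 mL were grouped to equal means. Test agents in 0.5% CMC were given orally at 5 mL/kg twice daily on days 18–24. Feet were measured by plethysmometer on days 18, 20, 23 and 25. The swelled-foot ratio (day 25/day 18, corrected by normal animals) gave % inhibition versus controls. n=5.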

Test [18] addresses T4, Mitogen-activated protein kinase 13 (Homo sapiens) (UniProt O15264).
T4 sequence (whole entry): T3 sequence (O15264 whole entry)
The test is described as follows: Inhibition of p38delta at 10 uM.

For test [19], the target named is Mitogen-activated protein kinase 14 (Homo sapiens, UniProt Q16539). The test is described as follows: Inhibition of p38alpha. The procedure, abridged: as §3
Sequence of Mitogen-activated protein kinase 14 (Q16539 whole entry): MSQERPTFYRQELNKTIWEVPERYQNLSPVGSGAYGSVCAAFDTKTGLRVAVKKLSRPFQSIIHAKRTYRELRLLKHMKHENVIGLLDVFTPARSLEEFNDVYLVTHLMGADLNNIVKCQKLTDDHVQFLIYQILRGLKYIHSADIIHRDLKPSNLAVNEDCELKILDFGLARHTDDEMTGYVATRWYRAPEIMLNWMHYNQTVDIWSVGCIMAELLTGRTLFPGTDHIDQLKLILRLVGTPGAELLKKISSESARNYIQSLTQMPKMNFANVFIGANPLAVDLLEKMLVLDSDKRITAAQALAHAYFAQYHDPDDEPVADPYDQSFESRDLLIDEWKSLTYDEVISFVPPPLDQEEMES

Consider `Fc1ccc(-c2[nH]cc(C3=C[C@H]4CCCN4CC3)c2-c2ccncc2)cc1`, for which the ED50 with Mus musculus [1] amounted to 6.59 mg/kg. Besides, the inhibition at 1 µM with Blood [2] is 49%.
As to `Fc1ccc(-c2[nH]cc(C3=CCN4CCCC4C3)c2-c2ccncc2)cc1` (stereo not drawn), in the test on Mus musculus [1], the ED50 is 2.85 mg/kg. Moreover, in the test on Blood [3], the pIC50 was 6.22.
`Fc1ccc(-c2[nH]cc(C3=C[C@@H]4CCCN4CC3)c2-c2ccncc2)cc1`: the pIC50 with Blood [4] is 7.80; in test [7], less than 5.00; in [11], less than 5.00; in [13] it was 6.24; with Blood [15], 7.70; with Blood [16], 6.06. Besides, the pIC50 in the test with Blood [3] is 7.59; in [19], 7.47. The ED50 in the test on Mus musculus [5] was 0.11 mg/kg; with Rattus norvegicus [6], 2.9 mg/kg; in the test filed under Mus musculus [8], 2.38 mg/kg; in the test filed under Mus musculus [9] it was 2.22 mg/kg; in the test with Mus musculus [12], 8.63 mg/kg; in the test with Rattus norvegicus [14], 3.1 mg/kg. Moreover, the ED50 with Mus musculus [1] came out at 0.93 mg/kg; with Rattus norvegicus [17], 4.9 mg/kg. Further, the inhibition result in test [10] and in test [18] was “inactive” each time.
Regarding `Fc1ccc(-c2[nH]cc(C3=CC4CCCCN4CC3)c2-c2ccncc2)cc1` (stereo not drawn), the ED50 in the test with Mus musculus [1] came out at 2.27 mg/kg. The pIC50 in the test on Blood [3] was 6.51.
For `Fc1ccc(-c2[nH]cc(C3=CC4CCCN4CC3)c2-c2ccncc2)cc1` (stereo not drawn), the ED50 in the test with Mus musculus [1] amounted to 1.09 mg/kg. For the same compound, the pIC50 in the test with Blood [3] was 7.38.
Taken in the same sequence, the figures for `Fc1ccc(-c2[nH]cc(C3=CCN4CCCCC4C3)c2-c2ccncc2)cc1` (stereo not drawn) were 3.55 mg/kg and 6.09.
